Laboratory results published in ChEMBL document CHEMBL4765409, “Synthesis and biological evaluation of geniposide derivatives as potent and selective PTPlB inhibitors” (Eur J Med Chem, 2020).

What was measured:
[1] = molecular target: T1, Tyrosine-protein phosphatase non-receptor type 1 (Homo sapiens, UniProt P18031); assay: Inhibition of recombinant human PTP1B using pNPP as substrate measured after 30 mins
T1 sequence (P18031 whole entry): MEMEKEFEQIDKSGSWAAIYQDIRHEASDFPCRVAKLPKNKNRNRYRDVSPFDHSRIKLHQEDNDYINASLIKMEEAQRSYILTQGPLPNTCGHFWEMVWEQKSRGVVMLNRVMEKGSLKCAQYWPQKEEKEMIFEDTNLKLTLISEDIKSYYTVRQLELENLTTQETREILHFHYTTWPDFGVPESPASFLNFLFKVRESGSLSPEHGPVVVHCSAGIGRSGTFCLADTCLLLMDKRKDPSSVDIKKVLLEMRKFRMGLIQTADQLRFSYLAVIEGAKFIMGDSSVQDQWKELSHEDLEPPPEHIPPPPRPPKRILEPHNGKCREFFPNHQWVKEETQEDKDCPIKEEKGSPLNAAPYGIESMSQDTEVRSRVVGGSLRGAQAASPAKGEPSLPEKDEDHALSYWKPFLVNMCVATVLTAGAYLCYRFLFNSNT
In short: (§1)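 75 nM recombinant enzyme (PTP1B, TCPTP or SHP2) with 2.5 mM pNPP in 10 mM Tris, 25 mM NaCl, 1 mM EDTA, pH 7.1; compounds added from DMSO. Reaction run 30 min at room temperature, stopped with 2.0 N NaOH, pNP read at 405 nm. Sodium vanadate as positive control. IC50 from enzyme progress curves; means of triplicates, repeated twice.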

[2] = molecular target: T2, Tyrosine-protein phosphatase non-receptor type 11 (Homo sapiens, UniProt Q06124); assay: Inhibition of recombinant SHP2 (unknown origin) using pNPP as substrate measured after 30 mins; in short: as §1
T2 sequence (Q06124 whole entry): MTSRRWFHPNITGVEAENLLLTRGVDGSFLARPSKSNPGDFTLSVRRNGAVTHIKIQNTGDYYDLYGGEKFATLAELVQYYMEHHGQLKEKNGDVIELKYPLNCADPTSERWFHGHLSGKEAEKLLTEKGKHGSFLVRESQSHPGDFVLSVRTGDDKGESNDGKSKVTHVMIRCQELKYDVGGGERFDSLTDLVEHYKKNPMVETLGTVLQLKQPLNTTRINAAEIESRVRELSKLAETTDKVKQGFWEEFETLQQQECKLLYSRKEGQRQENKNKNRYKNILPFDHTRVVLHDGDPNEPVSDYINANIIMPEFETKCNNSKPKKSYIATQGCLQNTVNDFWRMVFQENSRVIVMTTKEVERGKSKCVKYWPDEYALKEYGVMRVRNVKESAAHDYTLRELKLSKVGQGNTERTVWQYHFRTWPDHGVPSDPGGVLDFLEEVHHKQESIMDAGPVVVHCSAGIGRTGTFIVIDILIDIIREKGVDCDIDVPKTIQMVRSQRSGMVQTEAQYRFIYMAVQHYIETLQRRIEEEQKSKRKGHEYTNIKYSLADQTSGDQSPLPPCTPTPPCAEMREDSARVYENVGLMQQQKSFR

CHO = assay: Cytotoxicity against CHO cells assessed as reduction in cell viability measured after 24 hrs by MTT assay; type: cell-based; details: Cricetulus griseus
In short: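 CHO cells in DMEM with 10% FBS and 1% penicillin-streptomycin, 5% CO2, 37 °C; 5×10^3 cells/well seeded, treated after 24 h with varying compound concentrations for 24 h. MTT then added for 4 h at 37 °C in the dark, medium removed, formazan dissolved in DMSO, OD read at 490 nm.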

[3] = molecular target: T3, Tyrosine-protein phosphatase non-receptor type 2 (Homo sapiens, UniProt P17706); assay: Inhibition of recombinant human TCPTP using pNPP as substrate measured after 30 mins; in short: as §1
T3 sequence (P17706 whole entry): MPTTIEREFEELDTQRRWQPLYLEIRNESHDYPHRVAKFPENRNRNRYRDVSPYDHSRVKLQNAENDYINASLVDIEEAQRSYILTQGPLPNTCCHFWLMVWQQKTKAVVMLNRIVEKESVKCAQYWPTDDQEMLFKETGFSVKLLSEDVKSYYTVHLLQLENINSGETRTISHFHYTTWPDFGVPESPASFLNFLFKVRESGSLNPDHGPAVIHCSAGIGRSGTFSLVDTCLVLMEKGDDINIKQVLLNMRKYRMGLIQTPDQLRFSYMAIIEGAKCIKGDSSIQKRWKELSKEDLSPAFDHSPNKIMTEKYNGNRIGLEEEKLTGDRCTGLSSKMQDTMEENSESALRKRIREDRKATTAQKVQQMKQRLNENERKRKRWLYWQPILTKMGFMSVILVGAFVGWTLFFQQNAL

CHO (Cricetulus griseus) = assay: Cytotoxicity against Chinese hamster CHO cells assessed as reduction in cell viability measured after 24 hrs by MTT assay
[4] = molecular target: T4, Tyrosine-protein phosphatase non-receptor type 1 (Homo sapiens) (UniProt P18031); assay: Inhibition of PTP1B in human HepG2 cells assessed as improvement in insulin-induced 2-NBDG uptake at 10 uM incubated for 24 hrs prior to compound washout followed by insulin stimulation for 20 mins and subsequent 2-NBDG addition measured after 60 mins by FACS analysis relative to control; type: cell-based
T4 sequence (whole entry): T1 sequence (P18031 whole entry)
In short: (§2)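 HepG2 cells in DMEM with 10% FBS and 1% penicillin-streptomycin, 5% CO2, 37 °C; 5×10^4 cells/well in 24-well plates. Compound exposure 24 h, then two PBS washes. Stimulated with 100 nM insulin for 20 min, then 50 μM 2-NBDG for 60 min. Uptake read by flow cytometry, FL1 channel; pioglitazone as positive control.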

[5] = molecular target: T4, Tyrosine-protein phosphatase non-receptor type 1 (Homo sapiens); assay: Inhibition of PTP1B in human HepG2 cells assessed as improvement in insulin-induced 2-NBDG uptake at 20 uM incubated for 24 hrs prior to compound washout followed by insulin stimulation for 20 mins and subsequent 2-NBDG addition measured after 60 mins by FACS analysis relative to control; type: cell-based; in short: as §2
[6] = molecular target: T4, Tyrosine-protein phosphatase non-receptor type 1 (Homo sapiens); assay: Inhibition of PTP1B in human HepG2 cells assessed as improvement in insulin-induced 2-NBDG uptake at 5 uM incubated for 24 hrs prior to compound washout followed by insulin stimulation for 20 mins and subsequent 2-NBDG addition measured after 60 mins by FACS analysis relative to control; type: cell-based; in short: as §2
[7] = molecular target: T1, Tyrosine-protein phosphatase non-receptor type 1; assay: Inhibition of recombinant human PTP1B (1 to 322 residues) expressed in Escherichia coli using IR5 (1142 to 1153, pY1146) as substrate by malachite green dye based colorimetric assay

For `O=C(Nc1ccccc1F)C1=CO[C@@H](O[C@@H]2O[C@H](CO)[C@@H](O)[C@H](O)[C@H]2O)[C@@H]2C(CO)=CC[C@H]12`, the IC50 [1] was 20.8 µM.

With `O=C(O)C1=CO[C@@H](O[C@@H]2O[C@H](COCc3ccccc3)[C@@H](OCc3ccccc3)[C@H](OCc3ccccc3)[C@H]2OCc2ccccc2)[C@@H]2C(COCc3ccccc3)=CC[C@H]12` the IC50 [2] was 3.32 µM, the IC50 (CHO) was over 200 µM and the IC50 [3] was 1.32 µM. It also gave an IC50 [1] of 0.38 µM and an IC50 (CHO (Cricetulus griseus)) of over 200 µM.

In the case of `CCc1ccccc1NC(=O)C1=CO[C@@H](O[C@@H]2O[C@H](CO)[C@@H](O)[C@H](O)[C@H]2O)[C@@H]2C(CO)=CC[C@H]12`, the IC50 [2] is reported as over 100 µM, the IC50 [3] is reported as over 100 µM and the IC50 [1] is reported as 18.3 µM.

`COC(=O)C1=CO[C@@H](O[C@@H]2O[C@H](CO)[C@@H](O)[C@H](O)[C@H]2O)[C@@H]2C(CO)=CC[C@H]12` [GENIPOSIDE] showed an IC50 [2] of over 500 µM, an IC50 [3] of over 500 µM and an IC50 [1] of over 500 µM.

Work on `CCO[C@@H]1OC=C(C(=O)OC)[C@H]2CC=C(CO)[C@@H]12` yielded an IC50 [1] of 64.7 µM.

Compound `O=C(Nc1ccc(Oc2ccccc2)cc1)C1=CO[C@@H](O[C@@H]2O[C@H](CO)[C@@H](O)[C@H](O)[C@H]2O)[C@@H]2C(CO)=CC[C@H]12` has an IC50 [1] of 25.2 µM.

For `O=C(Nc1ccc(Oc2ccccc2)cc1)C1=CO[C@@H](O[C@@H]2O[C@H](COCc3ccccc3)[C@@H](OCc3ccccc3)[C@H](OCc3ccccc3)[C@H]2OCc2ccccc2)[C@@H]2C(COCc3ccccc3)=CC[C@H]12`, the IC50 (CHO) was over 200 µM, the IC50 [1] was 0.4 µM and the IC50 (CHO (Cricetulus griseus)) was over 200 µM.

For `CCOS(=O)(=O)/C=C/c1ccc(OCC2=CC[C@@H]3C(C(=O)Nc4ccc(Oc5ccc(-c6ccccc6)cc5)cc4)=CO[C@@H](OC)[C@H]23)cc1`, the IC50 [2] was 1.24 µM, the inhibition [4] was 68% and the IC50 (CHO) was over 200 µM. For the same compound, the IC50 [3] was 0.95 µM, the IC50 [1] was 0.43 µM and the inhibition [5] was 69.6%. The IC50 (CHO (Cricetulus griseus)) was over 200 µM and the inhibition [6] was 38.6%.

`O=C1C[C@@H](O[C@@H]2O[C@H](CO)[C@@H](O)[C@H](O)[C@H]2O)CO1` was tested, and the IC50 [2] was over 50 µM, the IC50 [7] was 5.14 µM and the IC50 [3] was over 50 µM. For the same compound, the IC50 [1] was 5.8 µM.

`CCOS(=O)(=O)/C=C/c1ccc(OCC2=CC[C@@H]3C(C(=O)Nc4ccc(Oc5ccccc5)cc4)=CO[C@@H](OC)[C@H]23)cc1` gave an IC50 (CHO) of over 200 µM, an IC50 [1] of 2.67 µM and an IC50 (CHO (Cricetulus griseus)) of over 200 µM.

Work on `CCOS(=O)(=O)/C=C/c1ccc(OCC2=CC[C@@H]3C(C(=O)OC)=CO[C@@H](OCc4ccccc4)[C@H]23)cc1` yielded an IC50 [1] of 13.2 µM.

Work on `CCOS(=O)(=O)/C=C/c1ccc(OCC2=CC[C@@H]3C(C(=O)Nc4ccc(Oc5ccc6ccccc6c5)cc4)=CO[C@@H](OC)[C@H]23)cc1` yielded an IC50 (CHO) of over 200 µM, an IC50 [1] of 0.75 µM and an IC50 (CHO (Cricetulus griseus)) of over 200 µM.

`CCOS(=O)(=O)/C=C/c1ccc(OCC2=CC[C@@H]3C(C(=O)Nc4ccc(Oc5ccccc5)cc4)=CO[C@@H](OCc4ccccc4)[C@H]23)cc1` was tested, and the IC50 (CHO) was 62 µM, the IC50 [1] was 0.99 µM and the IC50 (CHO (Cricetulus griseus)) was over 200 µM.

In the case of `CCOS(=O)(=O)/C=C/c1ccc(OCC2=CC[C@@H]3C(C(=O)Nc4ccc(Oc5ccc(Br)cc5Cl)cc4)=CO[C@@H](OCc4ccccc4)[C@H]23)cc1`, the IC50 [2] is reported as 3.97 µM, the inhibition [4] is reported as 68.3% and the IC50 (CHO) is reported as over 200 µM. It also gave an IC50 [3] of 1.29 µM, an IC50 [1] of 0.41 µM and an inhibition [5] of 64.4%. It also gave an IC50 (CHO (Cricetulus griseus)) of over 200 µM and an inhibition [6] of 43.8%.

Work on `O=C(Nc1ccc(-c2ccccc2)cc1)C1=CO[C@@H](O[C@@H]2O[C@H](CO)[C@@H](O)[C@H](O)[C@H]2O)[C@@H]2C(CO)=CC[C@H]12` yielded an IC50 [1] of 21.7 µM.

`CCOS(=O)(=O)/C=C/c1ccc(OCC2=CC[C@@H]3C(C(=O)Nc4ccc(Oc5ccc(Br)cc5Cl)cc4)=CO[C@@H](OC)[C@H]23)cc1` gave an IC50 (CHO) of over 200 µM, an IC50 [1] of 1.05 µM and an IC50 (CHO (Cricetulus griseus)) of over 200 µM.

With `CCOS(=O)(=O)/C=C/c1ccc(CNC(=O)C2=CO[C@@H](O[C@@H]3O[C@H](COCc4ccccc4)[C@@H](OCc4ccccc4)[C@H](OCc4ccccc4)[C@H]3OCc3ccccc3)[C@@H]3C(COCc4ccccc4)=CC[C@H]23)cc1` the inhibition [4] was 36.5%, the IC50 (CHO) was over 200 µM and the IC50 [1] was 0.35 µM. The inhibition [5] was 49.8%, the IC50 (CHO (Cricetulus griseus)) was over 200 µM and the inhibition [6] was 43.4%.

Compound `COC(=O)C1=CO[C@@H](O)[C@@H]2C(CO)=CC[C@H]12` [GENIPIN] has an IC50 [2] of over 500 µM, an IC50 [3] of over 500 µM and an IC50 [1] of over 500 µM.

In the case of `COC(=O)C1=CO[C@@H](OC)[C@@H]2C(CO)=CC[C@H]12`, the IC50 [1] is reported as 236 µM.

With `CC(C)(C)c1ccc(Oc2ccc(NC(=O)C3=CO[C@@H](O[C@@H]4O[C@H](CO)[C@@H](O)[C@H](O)[C@H]4O)[C@@H]4C(CO)=CC[C@H]34)cc2)cc1` the IC50 [2] was over 100 µM, the IC50 [3] was over 100 µM and the IC50 [1] was 17.7 µM.

`COC(=O)C1=CO[C@@H](OCc2ccccc2)[C@@H]2C(CO)=CC[C@H]12` showed an IC50 [1] of 40.3 µM.

`O=C(Nc1ccccc1)C1=CO[C@@H](O[C@@H]2O[C@H](CO)[C@@H](O)[C@H](O)[C@H]2O)[C@@H]2C(CO)=CC[C@H]12` was tested, and the IC50 [1] was over 100 µM.

With `COc1ccccc1NC(=O)C1=CO[C@@H](O[C@@H]2O[C@H](CO)[C@@H](O)[C@H](O)[C@H]2O)[C@@H]2C(CO)=CC[C@H]12` the IC50 [1] was 50.8 µM.

`CCc1ccc(CCOc2ccc(CC3SC(=O)NC3=O)cc2)nc1` (stereo not drawn) gave an inhibition [4] of 46%, an inhibition [5] of 63.5% and an inhibition [6] of 33.8%.

In the case of `COC(=O)C1=CO[C@@H](O[C@@H]2O[C@H](COCc3ccccc3)[C@@H](OCc3ccccc3)[C@H](OCc3ccccc3)[C@H]2OCc2ccccc2)[C@@H]2C(COCc3ccccc3)=CC[C@H]12`, the IC50 (CHO) is reported as 42 µM, the IC50 [1] is reported as 0.68 µM and the IC50 (CHO (Cricetulus griseus)) is reported as over 200 µM.
